Compound activity as filed in PubChem.
mABHD4 FP: inhibits mouse alpha/beta hydrolase domain 4 | Q8VD66 | purified mABHD4, FP-Rh probe fluorescence polarization | inhibition, % at 8.92 µM | 0.54% of 370,000 active | AID 720543;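 active = inhibition exceeding the mean over every tested compound plus 3 SD, cut at about 30% in these data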;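 note: 0% = plate median of compound wells and 100% = S159A mutant with DMSO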
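Test system: mABHD4 protein | Buffer or medium: HEPES pH 7.0 buffer, 150 mM NaCl, 0.01% Pluronic F-127 | Probe or stimulus: FP-Rh fluorescent activity-based probe, added after compound pre-incubation | Timing: Pre-incubation 45 min, probe exposure 60 min, at 25 °C | Technique: Fluorescence polarization, excitation 525 nm, emission 598 nm, BODIPY TMR filters | Repeats: Single well per compound (singlicate)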
PRMT1 inh: blocks human protein arginine methyltransferase 1; AID 652257; 1.3% of 370,000 active; Q99873; recombinant PRMT1, activity-based probe fluorescence polarization; inhibition, % at 2.79 µM;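 active = inhibition above about 21% made by adding two undisclosed values, limit read from the data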
TCR-CD3 inh: human TCR-CD3 binding inhibition. TAMRA-labeled TCR probe fluorescence, biochemical. inhibition, % at 9.4 µM. 0.37% of 360,000 active. AID 651800; in the data active = inhibition above about 19%;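 note: recombinant mutant TCR 2C K166C tagged with TAMRA read by polarization; 0% = receptor in buffer alone and 100% = receptor with positive control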
HTRA1 inh: HTRA1 (human) protease inhibition; Q92743; inhibition, % at 5.96 µM; 0.5% of 340,000 active; recombinant HTRA1, FP-rhodamine activity-based probe, fluorescence polarization; in the data active = inhibition above about 36%;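 note: 0% = enzyme with DMSO and 100% = wells lacking enzyme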
SIAE primary: blocks human sialic acid acetylesterase; SIAE FP-Rh probe binding, fluorescence polarization; Q9HAT2; inhibition, % at 9.66 µM; 0.69% of 370,000 active; AID 1053197;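 active = inhibition above a cutoff: mean of compounds within the control limits plus 3 SD of those, cut at about 17% in these data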;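 note: 0% = plate median of compound wells and 100% = probe without SIAE protein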
Target sequence (Q9HAT2 whole entry, looked up): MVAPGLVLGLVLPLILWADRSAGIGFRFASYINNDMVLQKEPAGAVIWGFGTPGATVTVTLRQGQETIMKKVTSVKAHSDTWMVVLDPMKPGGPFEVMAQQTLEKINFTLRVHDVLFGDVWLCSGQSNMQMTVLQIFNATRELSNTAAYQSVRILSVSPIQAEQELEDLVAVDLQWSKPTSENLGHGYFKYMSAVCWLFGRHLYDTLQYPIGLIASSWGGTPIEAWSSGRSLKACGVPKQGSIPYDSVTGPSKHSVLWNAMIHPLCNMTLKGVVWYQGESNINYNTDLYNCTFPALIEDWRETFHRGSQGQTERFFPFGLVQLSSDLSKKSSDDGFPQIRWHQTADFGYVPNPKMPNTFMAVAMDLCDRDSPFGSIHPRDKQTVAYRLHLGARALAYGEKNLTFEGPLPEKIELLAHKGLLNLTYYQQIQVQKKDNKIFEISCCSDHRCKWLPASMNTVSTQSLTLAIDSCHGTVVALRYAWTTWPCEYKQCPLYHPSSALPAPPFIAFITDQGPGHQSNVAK
ABHD4 confirm: ABHD4 (mouse) inhibition, FP confirmation; shares compounds with mABHD4 FP; purified mABHD4, FP-Rh probe fluorescence polarization; inhibition, % at 8.92 µM; 55% of 1,800 active; AID 720658;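 active = mean inhibition across replicates above the hit cutoff set in the primary screen, cut at about 30% in these data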;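 note: 0% = wild-type ABHD4 with DMSO and 100% = catalytically dead S159A mutant with DMSO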
Starred values were filed as active, the others as inactive; . = not tested or not shown; ! = not confirmed by another sample. Only some compounds are listed: those with a hit (about 2.6% of all), similar ones and a draw of the others.

SMILES | mABHD4 FP | PRMT1 inh | TCR-CD3 inh | HTRA1 inh | SIAE primary | ABHD4 confirm
C=CCn1c(O)c(N=NC(=O)CNC(=O)/C=C/c2ccc(OC)cc2)c2ccccc21 | -2 | -6 | 9 | -15 | -5 | .
COc1cc(CNc2ccc3[nH]c(=O)[nH]c3c2)ccc1OCc1ccccc1 | 30* | 8 | 7 | 7 | 9 | 16
Cc1ccc2c(c1)N1C(=O)c3ccccc3C1C1=C(CC(C)(C)CC1=O)N2 (stereo unspecified) | 30* | 3 | -5 | -3 | 0 | 46*
CC1CCCN(C(=O)Nc2ccc([N+](=O)[O-])cc2)C1 (stereo unspecified) | -4 | -1 | 5 | . | 4 | .
COCCCNC(=O)CC1C[C@H](C(=O)N2CCCCC2)[C@@]2(CCc3ccccc3)c3[nH]c4ccc(OC)cc4c3CCN2C1=O (stereo partly specified) | 8 | 3 | -6 | 2 | -2 | .
O=S1(=O)c2ccccc2N=NN1Cc1ccc(Cl)cc1 | 46* | 6 | -1 | 11 | 13 | 54*
O=C1CNC(=S)N1CCOc1ccccc1 | -5 | 0 | -3 | 3 | 10 | .
Nc1[nH]c(C(=O)c2ccccc2)c(-c2ccc(Cl)c(Cl)c2)c1C(=O)NCCc1c[nH]c2ccccc12 | 33* | 1 | 2 | . | 11 | 19
O=C(O)c1ccc(NCCc2ccc(Cl)cc2)c([N+](=O)[O-])c1 | 57* | 5 | -1 | -7 | -2 | 53*
COc1ccc(/C=N/Nc2nc(C)cc(-c3ccccc3)n2)c(OC)c1 | 2 | -2 | -2 | 1 | -1 | .
NC(=O)c1cccc2ccccc12 | 3 | -6 | 1 | 3 | 0 | .
CCCCNc1c(-c2cccc(-c3cc(C(C)=O)cs3)c2)nc2cc(C)ccn12 | 42* | 2 | 2 | 5 | 6 | 46*
COCC(C)N1CC(O)=C(c2nc(-c3ccc(Cl)cc3)cs2)C1=N (stereo unspecified) | 32* | 1 | 0 | 8 | 6 | 29
Cc1cccc(NC(=O)NNC(=O)c2ccccn2)c1 | 30* | 1 | -1 | 3 | -6 | 27
COc1ccc(/C=C/C(=O)OCC(=O)NC(C)CCc2ccccc2)cc1OC (stereo unspecified) | -3 | -1 | 8 | -4 | -1 | .
CC(=O)Oc1ccc(C(=O)OCC(=O)c2c(N)n(C)c(=O)n(C)c2=O)cc1OC(C)=O | 46* | 0 | 0 | 13 | 5 | 4
Cc1cc(N2CCN(C(=O)Oc3ccc(C(F)(F)F)cc3)CC2)c2ccccc2n1 | 53* | 4 | . | . | 0 | 23
Nc1ncnc2c1ncn2[C@@H]1O[C@H](CN2CCCS2(=O)=O)[C@@H](O)[C@H]1O | -7 | 3 | -4 | 2 | -4 | .
COc1ccc(C(=O)/C=C2/Sc3cc4c(cc3N2C)OCO4)cc1 | 4 | 1 | 3 | 1 | -3 | .
COc1ccc(C2NCCc3c2[nH]c2ccccc32)cc1CSc1nc2ccccc2s1 (stereo unspecified) | 30* | 4 | -5 | -25 | 17 | 34*
O=C(O)c1ccc2c(c1)C(=O)/C(=C\c1ccco1)C2=O | 30* | 34* | 3 | 10 | -6 | 28
O=C(Cn1c(=O)cnc2ccccc21)N1CCN(S(=O)(=O)c2cccc([N+](=O)[O-])c2)CC1 | 7 | 2 | -6 | 10 | 3 | .
O=C(COC(=O)c1cc(-c2cccs2)nc2ccccc12)NCc1ccco1 | -11 | 13 | 3 | -37 | -10 | .
O=c1c2ccccc2nc(-c2ccco2)n1/N=C/c1ccccc1O | 16 | 3 | 2 | -2 | -6 | .
CC1(C)CC(=O)C2=C(C1)NC1=C(C(=O)c3ccccc31)C2c1ccccc1 (stereo unspecified) | 51* | 13 | -7 | 32 | 12 | 47*
SMILES | mABHD4 FP | PRMT1 inh | TCR-CD3 inh | HTRA1 inh | SIAE primary | ABHD4 confirm
N[C@@H](Cc1cc(I)c(O)c(I)c1)C(=O)O | 51* | 19 | 14 | 31 | -17 | 80*
Oc1[nH]c2ccccc2c1N=Nc1nc(Nc2ccccc2)nc(N2CCOCC2)n1 | -3 | -6 | -5 | -11 | -11 | .
N#Cc1cccc(NC(=O)CSc2sc3c(O)cc(=O)[nH]c3c2C#N)c1 | -39 | 19 | 11 | -12 | -42 | .
O=C(CCN1C(=O)C2C3C=CC(C3)C2C1=O)NC1CCCCC1 (stereo unspecified) | 88* | 2 | 7 | -3 | -2 | 0
Oc1ccc(NC(=S)Nc2ccc(F)cc2)cc1 | 33* | 1 | 8 | 16 | 5 | 3
COc1ccccc1NC(=O)/C(C#N)=C/c1cccn1C | 0 | 5 | -5 | -1 | -1 | .
COc1ccc(/C=C\c2nc(=O)c3ccccc3o2)cc1 | 1 | 3 | 4 | 3 | 2 | .
O=c1oc2c(-c3ccc([N+](=O)[O-])cc3)cc(O)cc2s1 | 61* | 78* | 10 | 24 | 5 | -22
